Data as given in ChEMBL document CHEMBL1806414, “Synthesis and anticonvulsant activity of 7-phenyl-6,7-dihydro-[1,2,4]triazolo[1,5-a]pyrimidin-5(4H)-ones and their derivatives” (Eur J Med Chem, 2011).
Activity calls are given as the source filed them. The rule behind the calls is not given here.

Tests used:
Mus musculus [1] = experiment: Anticonvulsant activity in Kunming mouse assessed as protection against maximal electric shock-induced seizures at 300 mg/kg, ip measured after 0.5 hrs; assay type: functional, organism-based; parameters: dose 300 mg/kg
Summary of the method: (§1)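 KunMing mice (18–22 g), compounds dissolved in DMSO, given i.p. at 30, 100 and 300 mg/kg, three mice per dose. Current applied through corneal electrodes for 0.2 s at 0.5 h and 4 h after dosing. Protection is abolition of tonic hind-leg extension, scored as protected/tested.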

Mus musculus [2] = experiment: Anticonvulsant activity against maximal electric shock-induced seizures in ip dosed Kunming mouse assessed as median effective dose; assay type: functional
Summary of the method: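 Phase-II MES test in KunMing mice (18–22 g), DMSO vehicle, corneal electrode stimulus 0.2 s. Groups of 10 mice got a range of i.p. doses until at least three points fell within 10–90% seizure protection, giving the median effective dose. Endpoint is abolition of tonic hind-leg extension.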

Mus musculus [3] = experiment: Neurotoxicity in Kunming mouse at 300 mg/kg, ip after 4 hrs; assay type: toxicity, organism-based; parameters: dose 300 mg/kg, route intraperitoneal; conditions: in vivo
Summary of the method: (§2)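 Rotarod neurotoxicity in KunMing mice (18–22 g) trained on a 3.2 cm diameter rod at 10 rpm. Compounds in DMSO were given i.p. at 30, 100 and 300 mg/kg, three mice per dose, and tested at 0.5 h and 4 h after dosing.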

Mus musculus [4] = experiment: Neurotoxicity in Kunming mouse at 100 mg/kg, ip after 0.5 hrs; assay type: toxicity, organism-based; parameters: dose 100 mg/kg, route intraperitoneal; conditions: in vivo; summary of the method: as §2
Mus musculus [5] = experiment: Anticonvulsant activity in Kunming mouse assessed as inhibition of subcutaneous pentylenetetrazol-induced clonic seizures at 50 mg/kg, ip after 0.5 hrs; assay type: functional; parameters: scale not given: the % may be the effect or the level left
Summary of the method: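 Compound or vehicle (DMSO) given i.p. to KunMing mice, 10 per group, before the pentylenetetrazol challenge. Mice were held in individual cages and observed for 0.5 h. Clonic seizures, tonic seizures (hind-leg extension) and deaths were counted.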

Mus musculus [6] = experiment: Anticonvulsant activity in Kunming mouse assessed as inhibition of subcutaneous pentylenetetrazol-induced tonic seizures at 50 mg/kg, ip after 0.5 hrs; assay type: functional; parameters: scale not given: the % may be the effect or the level left
Mus musculus [7] = experiment: Anticonvulsant activity in Kunming mouse assessed as inhibition of thiosemicarbazide-induced tonic seizures at 30 mg/kg, ip after 2.5 hrs; assay type: functional; parameters: scale not given: the % may be the effect or the level left; conditions: route intraperitoneal
Summary of the method: (§3)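 Thiosemicarbazide, 50 mg/kg i.p., was given 0.5 h after compound or DMSO to KunMing mice, 10 per group. Mice were caged individually and observed for 2.5 h for clonic and tonic seizures and deaths.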

[8] = Neurotoxicity in ip dosed Kunming mouse by rotarod test; assay type: toxicity, organism-based; conditions: in vivo
Summary of the method: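 Phase-II rotarod test in KunMing mice trained on a 3.2 cm rod at 10 rpm, DMSO vehicle. Groups of 10 mice got graded i.p. doses until at least three points fell within 10–90% minimal neurotoxicity, giving the median toxic dose.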

Mus musculus [9] = experiment: Anticonvulsant activity in Kunming mouse assessed as inhibition of isoniazid-induced clonic seizures at 50 mg/kg, ip after 1 hrs; assay type: functional; parameters: scale not given: the % may be the effect or the level left; conditions: route intraperitoneal
Mus musculus [10] = experiment: Neurotoxicity in Kunming mouse at 300 mg/kg, ip after 0.5 hrs; assay type: toxicity, organism-based; parameters: dose 300 mg/kg, route intraperitoneal; conditions: in vivo; summary of the method: as §2
Mus musculus [11] = experiment: Anticonvulsant activity in Kunming mouse assessed as protection against maximal electric shock-induced seizures at 30 mg/kg, ip measured after 4 hrs; assay type: functional, organism-based; parameters: dose 30 mg/kg; summary of the method: as §1
Mus musculus [12] = experiment: Anticonvulsant activity in Kunming mouse assessed as protection against maximal electric shock-induced seizures at 100 mg/kg, ip measured after 4 hrs; assay type: functional, organism-based; parameters: dose 100 mg/kg; summary of the method: as §1
Mus musculus [13] = experiment: Anticonvulsant activity in Kunming mouse assessed as inhibition of bicuculline-induced tonic seizures at 30 mg/kg, ip after 0.5 hrs; assay type: functional; parameters: scale not given: the % may be the effect or the level left; conditions: route intraperitoneal
Summary of the method: (§4)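 Kunming mice (18–22 g, 10/group) received test compound i.p. in DMSO; 0.5 h later bicuculline, 5.4 mg/kg, was given s.c. within 15–45 min of preparation. Mice were isolated and observed for at least 0.5 h for clonic seizures, tonic seizures and lethality.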

Mus musculus [14] = experiment: Anticonvulsant activity in Kunming mouse assessed as inhibition of thiosemicarbazide-induced clonic seizures at 30 mg/kg, ip after 2.5 hrs; assay type: functional; parameters: scale not given: the % may be the effect or the level left; conditions: route intraperitoneal; summary of the method: as §3
Mus musculus [15] = experiment: Anticonvulsant activity in Kunming mouse assessed as inhibition of 3-mercaptopropionic acid-induced clonic seizures at 30 mg/kg, ip after 0.5 hrs; assay type: functional; parameters: scale not given: the % may be the effect or the level left; conditions: route intraperitoneal
Summary of the method: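 3-Mercaptopropionic acid, 60 mg/kg in saline, was injected s.c. 0.5 h after i.p. compound or DMSO in KunMing mice, 10 per group. Clonic and tonic seizures and deaths were scored.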

Mus musculus [16] = experiment: Anticonvulsant activity in Kunming mouse assessed as inhibition of bicuculline-induced death at 30 mg/kg, ip after 0.5 hrs; assay type: functional; parameters: scale not given: the % may be the effect or the level left; conditions: route intraperitoneal; summary of the method: as §4
Mus musculus [17] = experiment: Anticonvulsant activity in Kunming mouse assessed as protection against maximal electric shock-induced seizures at 30 mg/kg, ip measured after 0.5 hrs; assay type: functional, organism-based; parameters: dose 30 mg/kg; summary of the method: as §1
Mus musculus [18] = experiment: Anticonvulsant activity in Kunming mouse assessed as inhibition of isoniazid-induced death at 50 mg/kg, ip after 1 hrs; assay type: functional; parameters: scale not given: the % may be the effect or the level left; conditions: route intraperitoneal
Mus musculus [19] = experiment: Anticonvulsant activity in Kunming mouse assessed as protection against maximal electric shock-induced seizures at 300 mg/kg, ip measured after 4 hrs; assay type: functional, organism-based; parameters: dose 300 mg/kg; summary of the method: as §1
Mus musculus [20] = experiment: Anticonvulsant activity in Kunming mouse assessed as inhibition of 3-mercaptopropionic acid-induced tonic seizures at 30 mg/kg, ip after 0.5 hrs; assay type: functional; parameters: scale not given: the % may be the effect or the level left; conditions: route intraperitoneal
Summary of the method: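 Kunming mice (18–22 g, 10/group) received test compound i.p. in DMSO; 0.5 h later 3-mercaptopropionic acid, 60 mg/kg in saline, was given s.c. Mice were scored for clonic seizures, tonic seizures (hind-leg extension) and deaths.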

Mus musculus [21] = experiment: Anticonvulsant activity in Kunming mouse assessed as inhibition of bicuculline-induced clonic seizures at 30 mg/kg, ip after 0.5 hrs; assay type: functional; parameters: scale not given: the % may be the effect or the level left; conditions: route intraperitoneal
Summary of the method: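 Bicuculline, 5.4 mg/kg s.c. and used within 15–45 min of preparation, was given 0.5 h after i.p. compound or DMSO to KunMing mice, 10 per group. Mice were isolated and observed for at least 0.5 h for clonic seizures, tonic seizures and lethality.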

Mus musculus [22] = experiment: Anticonvulsant activity in Kunming mouse assessed as inhibition of isoniazid-induced tonic seizures at 50 mg/kg, ip after 1 hrs; assay type: functional; parameters: scale not given: the % may be the effect or the level left; conditions: route intraperitoneal
Summary of the method: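 Isoniazid given at 250 mg/kg, a dose convulsing all controls, to KunMing mice pretreated i.p. with compound or DMSO. Mice were caged individually and observed for 1 h, counting clonic seizures, tonic seizures and deaths.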

Mus musculus [23] = experiment: Anticonvulsant activity in Kunming mouse assessed as protection against maximal electric shock-induced seizures at 100 mg/kg, ip measured after 0.5 hrs; assay type: functional, organism-based; parameters: dose 100 mg/kg; summary of the method: as §1
Mus musculus [24] = experiment: Neurotoxicity in Kunming mouse at 100 mg/kg, ip after 4 hrs; assay type: toxicity, organism-based; parameters: dose 100 mg/kg, route intraperitoneal; conditions: in vivo; summary of the method: as §2
Mus musculus [25] = organism: Mus musculus; experiment: Protective index, ratio of TD50 for neurotoxicity in Kunming mouse to ED50 for inhibition of MES-induced seizures in Kunming mouse; assay type: functional

| Structure (SMILES) | Activity (Mus musculus [1]) | ED50 (Mus musculus [2]) [mg/kg] | Activity (Mus musculus [3]) | Activity (Mus musculus [4]) | TD50 [8] [mg/kg] | Activity (Mus musculus [10]) | Activity (Mus musculus [11]) | Activity (Mus musculus [12]) | Activity (Mus musculus [17]) | Activity (Mus musculus [19]) | Activity (Mus musculus [23]) | Activity (Mus musculus [24]) | Ratio TD50/ED50 (Mus musculus [25]) | other results |
| --- | --- | --- | --- | --- | --- | --- | --- | --- | --- | --- | --- | --- | --- | --- |
| O=C1CC(c2ccccc2Br)n2ncnc2N1 (stereo unspecified) | Active | 19.7 | Non-toxic | Non-toxic | 685 | Non-toxic | inactive | inactive | Active | inactive | Active | Non-toxic | 34.8 | Activity (Mus musculus [5]): 0%; Activity (Mus musculus [6]): 0%; Activity (Mus musculus [7]): 0%; Activity (Mus musculus [9]): 100%; Activity (Mus musculus [13]): 10%; Activity (Mus musculus [14]): 100%; Activity (Mus musculus [15]): 100%; Activity (Mus musculus [16]): 50%; Activity (Mus musculus [18]): 30%; Activity (Mus musculus [20]): 0%; Activity (Mus musculus [21]): 100%; Activity (Mus musculus [22]): 0% |
| O=C1CC(c2ccccc2Cl)n2nccc2N1 (stereo unspecified) | Active | 63.4 | Non-toxic | – | 94.7 | Toxic | inactive | inactive | inactive | inactive | Active | Non-toxic | 1.5 | – |
| O=C1CC(c2ccccc2Br)n2nccc2N1 (stereo unspecified) | Active | 39.4 | Non-toxic | – | 132 | Toxic | inactive | inactive | inactive | inactive | Active | Non-toxic | 3.4 | – |
| O=C1CC(c2ccccc2)n2ccnc2N1 (stereo unspecified) | Active | 68.2 | Non-toxic | Non-toxic | 458 | Non-toxic | inactive | inactive | inactive | inactive | Active | Non-toxic | 6.7 | – |
| O=C1CC(c2cccc(Br)c2)n2ncnc2N1 (stereo unspecified) | Active | 84.9 | Non-toxic | Non-toxic | 592 | Non-toxic | inactive | inactive | inactive | inactive | Active | Non-toxic | 7 | – |
| O=C1CC(c2cccc(C(F)(F)F)c2)n2ncnc2N1 (stereo unspecified) | Active | 54.8 | Non-toxic | – | 158 | Toxic | inactive | inactive | inactive | inactive | Active | Non-toxic | 2.9 | – |
| NC(=O)N1c2ccccc2C=Cc2ccccc21 [CARBAMAZEPINE] | – | 11.8 | – | – | – | – | – | – | – | – | – | – | 6.4 | Activity (Mus musculus [5]): 100%; Activity (Mus musculus [6]): 0%; Activity (Mus musculus [7]): 0%; Activity (Mus musculus [9]): 50%; Activity (Mus musculus [13]): 0%; Activity (Mus musculus [14]): 100%; Activity (Mus musculus [15]): 100%; Activity (Mus musculus [16]): 20%; Activity (Mus musculus [20]): 0%; Activity (Mus musculus [21]): 100%; Activity (Mus musculus [22]): 0% |
| O=C1CC(c2ccccc2)n2nccc2N1 (stereo unspecified) | Active | 47.3 | Non-toxic | – | 118 | Toxic | inactive | inactive | – | inactive | Active | Non-toxic | 2.5 | – |
